# Source: ChEMBL document CHEMBL4715728, “New bifunctional antioxidant/σ1 agonist ligands: Preliminary chemico-physical and biological evaluation” (Bioorg Med Chem, 2016)
# Experiments:
# [1] = Cytotoxicity against Sprague-Dawley rat Cerebral cortex neuron assessed as LDH activity at 10 uM incubated for 24 hrs by LDH assay; assay type: tissue-based
# Summary of the method: (§1)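 Primary fetal rat cortical neurons, matured 8 days on poly-D-lysine, exposed 24 h at 37 °C to compound (0.1–100 µM; DMSO 0.5% or water vehicle). LDH released into 100 µl culture medium was measured by kit as the rate of NAD+ reduction (absorbance increase at 490 nm). Positive control was mitomycin C. Four independent experiments.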
# [2] = Cytotoxicity against rat Sprague-Dawley Cerebral cortex neuron assessed as cell viability at 50 uM incubated for 24 hrs by MTT assay relative to control; assay type: tissue-based; settings: cerebral cortex neurons, read-out: Activity
# Summary of the method: (§2)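 Primary fetal rat cortical neurons, matured 8 days, treated 24 h at 37 °C with compound (0.1–100 µM; 0.5% DMSO or water vehicle). MTT 0.7 mg/ml was then added for 30 min at 37 °C, and formazan was extracted with isopropanol/formic acid (95:5) and read at 560 nm. Untreated control was set as 100% viability. Four independent experiments.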
# [3] = Stability of compound in non-enzymatic stimulated-gastric fluid at pH 1.3 assessed as half life by HPLC-UV assay; assay type: physicochemical; settings: non-enzymatic simulated gastric fluid
# Summary of the method: (§3)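 Chemical hydrolysis in 0.02 M HCl buffer pH 1.3 (non-enzymatic simulated gastric fluid) or 0.02 M phosphate buffer pH 7.4, each containing 20% acetonitrile, at 37 °C. Started by adding the 10^-4 M acetonitrile stock. Samples taken over time and analyzed by HPLC-UV at 220 nm. Rate constants are means of triplicates.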
# [4] = Stability of compound in fasted state stimulated intestinal fluid at pH 1.3 assessed as half life in presence of 10 mg/ml pepsin by HPLC-UV assay; assay type: ADME; settings: fasted state simulated intestinal fluid with pepsin
# Summary of the method: (§4)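 HCl buffer with pepsin or phosphate buffer with pancreatin (10 or 40 mg/ml), preincubated at 37 °C. Drug stock (50 µM in ethanol/fasted state intestinal fluid 1:9) added and shaken at 37 °C, 650 rpm. Samples quenched with ice-cold acetonitrile containing 0.5% formic acid, centrifuged at 2 °C, and the supernatant assayed by HPLC-UV. Three experiments.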
# [5] = Antioxidant activity in Sprague-Dawley rat Cerebral cortex neuron assessed as total oxidative stress level by measuring H2O2 equivalents at 50 uM after 24 hrs (reference value: 2.3 +/- 0.3 umol/L); assay type: functional
# Summary of the method: (§5)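 Primary cerebral cortex neurons from rat fetuses, grown on poly-D-lysine in neurobasal medium with fetal calf serum (5% CO2, 37 °C), tested after 8 days in culture. Compounds in DMSO (0.5%) or sterile water were added and incubated 24 h at 37 °C. Cells were washed in ice-cold PBS and homogenized in 0.9% saline. Intracellular TAC (Trolox equiv.) and TOS (H2O2 equiv.) were read by kit. Ascorbic acid 10 µM (TAC) and H2O2 25 µM (TOS) served as positive controls. Four independent experiments.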
# [6] = Stability of compound in fasted state stimulated intestinal fluid at pH 1.3 assessed as half life in presence of 40 mg/ml pepsin by HPLC-UV assay; assay type: ADME; settings: fasted state simulated intestinal fluid with pepsin; summary of the method: as §4
# [7] = Antioxidant activity in Sprague-Dawley rat Cerebral cortex neuron assessed as total oxidative stress level by measuring H2O2 equivalents at 0.1 uM after 24 hrs (reference value: 2.3 +/- 0.3 umol/L); assay type: functional; summary of the method: as §5
# [8] = Stability of compound in phosphate buffer at pH 7.4 assessed as compound half life by HPLC-UV assay; assay type: physicochemical; summary of the method: as §3
# [9] = Stability of compound in phosphate buffer at pH 7.4 assessed as rate of compound hydrolysis by HPLC-UV assay; assay type: physicochemical; summary of the method: as §3
# [10] = Antioxidant activity in Sprague-Dawley rat Cerebral cortex neuron assessed as total antioxidant capacity by measuring trolox equivalents at 50 uM after 24 hrs; assay type: functional; summary of the method: as §5
# [11] = Stability of compound in fasted state stimulated intestinal fluid at pH 1.3 assessed as rate of compound hydrolysis in presence of 10 mg/ml pepsin by HPLC-UV assay; assay type: ADME; settings: isolated protein; summary of the method: as §4
# [12] = Stability of compound in human plasma assessed as rate of compound hydrolysis by HPLC-UV assay; assay type: ADME, cell-free
# Summary of the method: (§6)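 Citrated human or rat plasma diluted to 80% with 0.02 M phosphate buffer pH 7.4, 37 °C with shaking. Compound added from a 1 mg/ml acetonitrile stock. Aliquots deproteinized with 0.01 M HCl in methanol, centrifuged, and analyzed by HPLC-UV (C8 column, KH2PO4/methanol pH 2.5, 220 nm). Remaining intact compound plotted against time. Three experiments.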
# [13] = Cytotoxicity against Sprague-Dawley rat Cerebral cortex neuron assessed as cell viability at 1 uM incubated for 24 hrs by MTT assay relative to control; assay type: tissue-based; settings: cerebral cortex neurons, read-out: Activity; summary of the method: as §2
# [14] = Antioxidant activity in Sprague-Dawley rat Cerebral cortex neuron assessed as total oxidative stress level by measuring H2O2 equivalents at 25 uM after 24 hrs (reference value: 2.3 +/- 0.3 umol/L); assay type: functional; summary of the method: as §5
# [15] = Stability of compound in fasted state stimulated intestinal fluid at pH 1.3 assessed as rate of compound hydrolysis in presence of 40 mg/ml pepsin by HPLC-UV assay; assay type: ADME; settings: isolated protein; summary of the method: as §4
# [16] = Antioxidant activity in Sprague-Dawley rat Cerebral cortex neuron assessed as total oxidative stress level by measuring H2O2 equivalents at 100 uM after 24 hrs (reference value: 2.3 +/- 0.3 umol/L); assay type: functional; summary of the method: as §5
# [17] = Antioxidant activity in Sprague-Dawley rat Cerebral cortex neuron assessed as total antioxidant capacity by measuring trolox equivalents at 25 uM after 24 hrs; assay type: functional; summary of the method: as §5
# [18] = Stability of compound in rat plasma assessed as half life by HPLC-UV assay; assay type: ADME, cell-free; summary of the method: as §6
# [19] = Cytotoxicity against Sprague-Dawley rat Cerebral cortex neuron assessed as LDH activity at 0.1 uM incubated for 24 hrs by LDH assay (reference value: […]); assay type: tissue-based; summary of the method: as §1
# [20] = Antioxidant activity in Sprague-Dawley rat Cerebral cortex neuron assessed as total antioxidant capacity by measuring trolox equivalents at 1 uM after 24 hrs; assay type: functional; summary of the method: as §5
# [21] = Stability of compound in human plasma assessed as half life by HPLC-UV assay; assay type: ADME, cell-free; summary of the method: as §6
# [22] = Cytotoxicity against Sprague-Dawley rat Cerebral cortex neuron assessed as LDH activity at 25 uM incubated for 24 hrs by LDH assay (reference value: […]); assay type: tissue-based; summary of the method: as §1
# [23] = Cytotoxicity against Sprague-Dawley rat Cerebral cortex neuron assessed as cell viability at 0.1 uM incubated for 24 hrs by MTT assay relative to control; assay type: tissue-based; settings: cerebral cortex neurons, read-out: Activity; summary of the method: as §2
# [24] = Antioxidant activity in Sprague-Dawley rat Cerebral cortex neuron assessed as total antioxidant capacity by measuring trolox equivalents at 0.1 uM after 24 hrs; assay type: functional; summary of the method: as §5
# [25] = Antioxidant activity in Sprague-Dawley rat Cerebral cortex neuron assessed as total oxidative stress level by measuring H2O2 equivalents at 1 uM after 24 hrs (reference value: 2.3 +/- 0.3 umol/L); assay type: functional; summary of the method: as §5
# [26] = Stability of compound in non-enzymatic stimulated-gastric fluid at pH 1.3 assessed as rate of compound hydrolysis by HPLC-UV assay; assay type: physicochemical; settings: simulated gi fluid; summary of the method: as §3
# [27] = Antioxidant activity in Sprague-Dawley rat Cerebral cortex neuron assessed as total antioxidant capacity by measuring trolox equivalents at 100 uM after 24 hrs; assay type: functional; summary of the method: as §5
# [28] = Cytotoxicity against Sprague-Dawley rat Cerebral cortex neuron assessed as LDH activity at 100 uM incubated for 24 hrs by LDH assay (reference value: […]); assay type: tissue-based; summary of the method: as §1
Compound,half-life [3],half-life [4],half-life [6],half-life [8],Drug degradation [9],Drug degradation [11],Drug degradation [12],Drug degradation [15],half-life [21],Activity [1],"viability at 24 h, 50 µM [2]",Activity [5],Activity [7],TAC [10],"viability at 24 h, 1 µM [13]",Activity [14],Activity [16],TAC [17],Activity [19],TAC [20],other results
O=C(CCCCC1CCSS1)OC1CCN(Cc2ccc(F)cc2)CC1 (stereo not drawn),47 h,3.77 h,0.68 h,38 h,0.019 h⁻¹,0.184 h⁻¹,0.856 h⁻¹,1.019 h⁻¹,0.81 h,0.29 mU/ml,95.8%,0.5 µmol/L,0.4 µmol/L,13.5 mmol/L,98.3%,0.4 µmol/L,0.5 µmol/L,12.6 mmol/L,0.3 mU/ml,11.2 mmol/L,"half-life [18]: 0.56 h; Activity [22]: 0.3 mU/ml; viability at 24 h, 0.1 µM [23]: 97.5%; TAC [24]: 11 mmol/L; Activity [25]: 0.4 µmol/L; Drug degradation [26]: 0.015 h⁻¹; TAC [27]: 12.4 mmol/L; Activity [28]: 0.32 mU/ml"
COc1ccc(CN2CCC(OC(=O)CCCCC3CCSS3)CC2)cc1 (stereo not drawn),52 h,39.1 h,22.2 h,37 h,0.019 h⁻¹,0.018 h⁻¹,1.14 h⁻¹,0.031 h⁻¹,0.61 h,0.34 mU/ml,95%,0.5 µmol/L,0.5 µmol/L,10.9 mmol/L,98.4%,0.5 µmol/L,0.5 µmol/L,11.4 mmol/L,0.28 mU/ml,11.3 mmol/L,"half-life [18]: 0.46 h; Activity [22]: 0.32 mU/ml; viability at 24 h, 0.1 µM [23]: 99.5%; TAC [24]: 10.8 mmol/L; Activity [25]: 0.4 µmol/L; Drug degradation [26]: 0.013 h⁻¹; TAC [27]: 10.7 mmol/L; Activity [28]: 0.34 mU/ml"
O=C(CCCCC1CCSS1)OC1CCN(Cc2ccccc2)CC1 (stereo not drawn),58.7 h,24.5 h,23.1 h,40.5 h,0.017 h⁻¹,0.028 h⁻¹,1.61 h⁻¹,0.028 h⁻¹,0.43 h,0.29 mU/ml,97.6%,0.4 µmol/L,0.5 µmol/L,13.6 mmol/L,98.7%,0.5 µmol/L,0.5 µmol/L,13.8 mmol/L,0.3 mU/ml,10.9 mmol/L,"t1/2 [18]: Unstable; Activity [22]: 0.32 mU/ml; viability at 24 h, 0.1 µM [23]: 99.8%; TAC [24]: 10.8 mmol/L; Activity [25]: 0.5 µmol/L; Drug degradation [26]: 0.012 h⁻¹; TAC [27]: 12.5 mmol/L; Activity [28]: 0.32 mU/ml"
O=C(CCCCC1CCSS1)N1CCN(Cc2ccccc2)CC1 (stereo not drawn),93 h,69 h,66.2 h,53.8 h,0.013 h⁻¹,0.01 h⁻¹,0.39 h⁻¹,0.01 h⁻¹,1.76 h,0.32 mU/ml,96%,0.5 µmol/L,0.5 µmol/L,14.8 mmol/L,98.6%,0.5 µmol/L,0.5 µmol/L,12.9 mmol/L,0.3 mU/ml,11.1 mmol/L,"t1/2 [18]: Unstable; Activity [22]: 0.32 mU/ml; viability at 24 h, 0.1 µM [23]: 99.4%; TAC [24]: 10.4 mmol/L; Activity [25]: 0.5 µmol/L; Drug degradation [26]: 0.007 h⁻¹; TAC [27]: 14.6 mmol/L; Activity [28]: 0.34 mU/ml"

# Now from value to compound, other results behind:
half-life [3],half-life [4],half-life [6],half-life [8],Drug degradation [9],Drug degradation [11],Drug degradation [12],Drug degradation [15],half-life [21],Compound,Activity [1],"viability at 24 h, 50 µM [2]",Activity [5],Activity [7],TAC [10],"viability at 24 h, 1 µM [13]",Activity [14],Activity [16],TAC [17],Activity [19],TAC [20],other results
88 h,107 h,37.2 h,81 h,0.009 h⁻¹,0.007 h⁻¹,0.165 h⁻¹,0.019 h⁻¹,4.21 h,O=C(CCCCC1CCSS1)N1CCN(Cc2ccc(F)cc2)CC1 (stereo not drawn),0.34 mU/ml,96.5%,0.5 µmol/L,0.4 µmol/L,11.4 mmol/L,97.5%,0.5 µmol/L,0.5 µmol/L,13.9 mmol/L,0.3 mU/ml,11.2 mmol/L,"half-life [18]: 2.92 h; Activity [22]: 0.32 mU/ml; viability at 24 h, 0.1 µM [23]: 99.3%; TAC [24]: 10.9 mmol/L; Activity [25]: 0.5 µmol/L; Drug degradation [26]: 0.008 h⁻¹; TAC [27]: 11.1 mmol/L; Activity [28]: 0.34 mU/ml"
240 h,112 h,23.7 h,238 h,0.003 h⁻¹,0.006 h⁻¹,0.13 h⁻¹,0.029 h⁻¹,5.28 h,COc1ccc(CN2CCN(C(=O)CCCCC3CCSS3)CC2)cc1 (stereo not drawn),0.3 mU/ml,92.7%,0.5 µmol/L,0.4 µmol/L,11 mmol/L,97.4%,0.5 µmol/L,0.5 µmol/L,11.3 mmol/L,0.28 mU/ml,11.2 mmol/L,"half-life [18]: 4.13 h; Activity [22]: 0.29 mU/ml; viability at 24 h, 0.1 µM [23]: 98.1%; TAC [24]: 10.5 mmol/L; Activity [25]: 0.5 µmol/L; Drug degradation [26]: 0.003 h⁻¹; TAC [27]: 10.8 mmol/L; Activity [28]: 0.34 mU/ml"
